PLK1 inh = PLK1 (human) kinase inhibition; P53350; recombinant PLK1 kinase, TR-FRET peptide phosphorylation; inhibition, % at 10 µM; 0.53% of 97,000 active;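 active = inhibition of 50% or more in the single-concentration screen; inactive = inhibition below 50%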;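 note: 0% = DMSO max control and 100% = H-89 dihydrochloride min control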
HIV Rev-RRE inh = inhibitors of HIV-1 Rev-RRE RNA interaction; inhibition, % at 8 µM; AID 704; Rev peptide-RRE RNA binding, FRET; P05866; 0.79% of 97,000 active;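 active = inhibition above the screen-wide mean plus 3 SD, cut at about 35% in these data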;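 note: 0% = median DMSO wells and 100% = median Neomycin B control wells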
Target sequence (P05866 whole entry, looked up): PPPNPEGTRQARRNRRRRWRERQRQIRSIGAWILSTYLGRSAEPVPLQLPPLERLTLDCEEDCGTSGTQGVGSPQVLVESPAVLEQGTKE
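Test system – labelled RRE RNA duplex and labelled Rev peptide · Signal – fluorescein-to-Cy5 FRET, 480 nm excitation · Evaluation – % inhibition of FRET ratio versus controls · Benchmarks – DMSO low control, neomycin B high control · Incubation – 5 min RNA-compound premix plus 15 min binding step, 25 °C · Medium – HEPES pH 7.5 salt buffer with EDTA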
Plk1 PBD FP = Plk1 (human) PBD binding inhibition | 0.13% of 97,000 active | Plk1 PBD phosphopeptide binding, fluorescence polarization | inhibition, %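 (tested at about 20 µM)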 | P53350 | AID 693; in the data active = inhibition above about 34%, passing the limit was not always enough
hDAT+cocaine = changed human dopamine transporter uptake under cocaine IC80. Q01959. AID 449768. LLC-PK1 hDAT cells, [14C]-dopamine uptake with cocaine IC80; actives deviate in either direction. 1.3% of 110,000 active. B-score at 10 µM;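 active = Z score or B-score, a plate-position-corrected score, falls beyond the plate's 99.7% confidence bounds, in either direction; inactive = both scores lie inside the 99.7% bounds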;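 note: scored against the spread of the other compound wells on the same plate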
Target sequence (Q01959 whole entry, looked up): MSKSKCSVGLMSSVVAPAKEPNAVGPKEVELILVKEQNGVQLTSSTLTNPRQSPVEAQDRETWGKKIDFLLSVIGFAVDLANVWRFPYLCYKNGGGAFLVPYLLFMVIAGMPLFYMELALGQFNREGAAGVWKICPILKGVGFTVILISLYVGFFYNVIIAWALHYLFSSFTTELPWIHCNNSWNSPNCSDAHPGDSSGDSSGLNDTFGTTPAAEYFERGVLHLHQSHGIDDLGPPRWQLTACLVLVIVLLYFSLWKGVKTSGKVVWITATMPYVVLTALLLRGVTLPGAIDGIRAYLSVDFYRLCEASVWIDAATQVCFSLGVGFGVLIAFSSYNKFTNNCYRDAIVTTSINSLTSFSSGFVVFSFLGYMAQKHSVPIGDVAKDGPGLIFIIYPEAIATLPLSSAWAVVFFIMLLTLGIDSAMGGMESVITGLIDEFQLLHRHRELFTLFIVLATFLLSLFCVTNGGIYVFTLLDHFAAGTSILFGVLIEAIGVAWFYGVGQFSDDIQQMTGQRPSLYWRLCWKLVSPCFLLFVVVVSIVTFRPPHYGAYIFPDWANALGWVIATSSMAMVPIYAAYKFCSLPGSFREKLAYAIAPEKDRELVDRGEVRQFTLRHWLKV
PTPN22 inh 2 = LYP (human) phosphatase inhibition; AID 640; Q9Y2R2; recombinant LYP catalytic domain, DiFMUP fluorescence; inhibition, % at 2 µM; 0.21% of 96,000 active;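 active = inhibition at 2 µM at or above a set limit, the screen mean plus 3 SD, cut at about 24% in these data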;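 note: 0% = DMSO with enzyme and 100% = enzyme fully blocked by orthovanadate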
LYP act = LYP (human) phosphatase activation. recombinant LYP, DiFMUP fluorescence; 0 = plate median, 100 = signal doubled. activation, % at 2 µM. 0.11% of 96,000 active;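 active = activation at 2 µM above a set limit, the mean plus 5 SD, cut at about 37% in these data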
Numbers without * were called inactive; / = not tested or not shown; [ ] = another dose, or the depositor's remark. Most compounds without a hit are left out; they make up all but 2.7% or so of the library.

SMILES	PLK1 inh	HIV Rev-RRE inh	Plk1 PBD FP	hDAT+cocaine	PTPN22 inh 2	LYP act
CCCn1c(SCC(=O)N2CCN(S(=O)(=O)c3ccc(Cl)cc3)CC2)n[nH]c1=O	-4.0	0.1	8.2	0.447	-1.4	-1.2
O=c1c2c(C(F)(F)F)cc(C(F)(F)F)nc2[nH]n1-c1ccccc1	-5.9	16.3	-7.3	-2.38	3.2	0.1
COC(=O)c1cc(Br)c(=O)n(-c2cc(C)on2)c1	-8.7	2.3	-10.2	-2.04	-4.3	3.3
COc1ccccc1C1=NOC(C)(c2nnc(-c3cccc(Cl)c3)o2)C1 (stereo not given)	/	/	/	-0.0834	/	/
Cc1[nH]c2ccccc2c1/C=N/Nc1ccc([N+](=O)[O-])cc1S(=O)(=O)Nc1ccc(Cl)cc1	-21.9	40.5*	8.4	-1.62	-1.4	0.0
CCOC(=O)c1nnc(-c2ccccc2)nc1NCc1ccccc1	-9.6	4.9	-14.1	-0.483	1.4	2.7
Cc1cccnc1Nc1nc(-c2ccc(O)c(O)c2)cs1	47.1	8.1	-2.3	4.6*	-5.9	5.3
O=C(c1ccccc1C(F)(F)F)N1CCN(S(=O)(=O)c2ccccc2)CC1	-8.8	4.9	5.5	-0.746	6.2	-5.7
CCCCn1c(/N=C/c2cc(OC)ccc2O)nc2ccccc21	-12.0	3.7	17.4	2.66*	-9.5	7.4
COc1ccc(N/C(=C(/C(Cl)=C(Cl)Cl)[N+](=O)[O-])n2nnc3ccccc32)cc1OC	6.0	38.3*	6.4	-0.377	-4.6	5.1
Cc1ccc(-n2c(SCC(N)=O)nnc2-c2ccccn2)cc1C	4.5	0.0	-42.6	-0.529	9.8	-6.7
O=C(c1ccc(CS(=O)(=O)c2ccc(Br)cc2)o1)N1CCCC1	69.2*	7.5	-2.3	0.547	/	/
CC(C)N(Cc1nc(-c2ccc(Cl)cc2)no1)C(=O)CCCN1C(=O)c2ccccc2C1=O	53.8*	4.6	-6.4	1.65	/	/
COc1cc(/C=N/N2CCN(C3c4ccccc4-c4ccccc43)CC2)ccc1O	-13.1	-1.8	18.0	-1.76*	3.4	2.8
O=C(NCc1nc2ccccc2[nH]1)C1=C[C@@H](c2ccccc2)C[C@@H](OCCCCO)O1	/	/	/	3.15*	/	/
O=C(COc1ccc2ccccc2c1)Nc1ccc(Cc2ccncc2)cc1	63.1*	-2.3	6.6	-0.0805	-0.3	3.0
CC1CCCCN1C(=O)Cc1ccc(F)cc1 (stereo not given)	-11.3	8.0	19.8	-7.96*	10.8	-11.4
Cc1ccc2nc(/C(C#N)=C\c3ccc(N4CCOCC4)o3)[nH]c2c1	-34.1	135.3*[fluorescence artefact?]	-228.7	-0.724	9.2	-9.6
Cc1cccc(Cn2c(C(=O)OC(C)C)cc3c2ccn3C)c1	-3.5	-1.4	-5.0	0.214	-9.0	9.7
CC(=O)Nc1ccc(-c2nc3c(C)cccc3[nH]2)cc1	-16.7	7.4	-2.5	-8.11*	-7.7	4.2
CCN(CC)CCNC(=O)c1cn(C)c2ccc(S(=O)(=O)N(C)C3CCCCC3)cc2c1=O	55.2*	8.4	-17.1	-0.249	/	/
COCC(C)NC(=O)NC1(C(F)(F)F)Oc2ccc(Cl)cc2O1 (stereo not given)	-11.2	0.4	16.6	-3.16*	-1.2	1.5
N#C/C(=C\c1ccccc1)c1nc2ncccc2[nH]1	14.2	10.4	-12.7	0.0714	11.0	-6.1
CCCSc1nnc(NC(=O)c2sc3nc(-c4cccs4)ccc3c2N)s1	-6.5	105.5*[fluorescence artefact?]	-87.4	0.0124	5.1	-7.4
Cn1c(CSCc2ccc(F)cc2)nnc1SCC(=O)N1CCN(c2ccccc2)CC1	-8.6	4.8	-8.8	0.776	6.6	-2.6
SMILES	PLK1 inh	HIV Rev-RRE inh	Plk1 PBD FP	hDAT+cocaine	PTPN22 inh 2	LYP act
CCOC(=O)Cc1csc(NC(=O)NC2(C(F)(F)F)Oc3ccc(Cl)cc3O2)n1 (stereo not given)	-14.8	19.9	9.6	0.899	-6.2	5.8
Cc1cc(C2C(C#N)=C(N)Oc3n[nH]c(C)c32)c(C)s1 (stereo not given)	25.4	3.0	-14.7	-0.896	-2.7	4.1
O=C(COc1ccc2ccccc2c1)NCCNC(=O)COc1ccc2ccccc2c1	-16.2	3.1	-25.8	0.0358	6.2	-6.3
O=C(c1ccccc1)c1ccc(CN2C(=O)c3ccccc3C2=O)o1	-11.0	13.5	-19.7	3.41*	5.5	-3.9
COc1ccc(-c2oc3ccc(-c4ccc5c(c4)OCO5)cc3c2-c2ccc(OC)nc2)cc1	/	/	/	-0.326	/	/
O=C(N1CCOCC1)C(F)(F)C(F)(F)C(F)(F)C(F)(F)C(=O)N1CCOCC1	-17.2	-1.0	15.2	-0.0183	4.2	-4.6
COc1ccc(NC(=O)COC(=O)c2c3c(nc4ccccc24)CCCC3)cc1Cl	-5.6	4.1	-30.9	-1.25	8.5	-6.9
COc1ccc(C(=O)Nc2nc(-c3cccs3)cs2)cc1	-5.4	13.8	11.3	-0.0546	-1.1	-2.9
Cc1nc(-c2ccccc2)sc1-c1nc(-c2ccncc2)ncc1S(=O)(=O)c1ccccc1	-19.9	-1.9	17.4	/	-0.7	0.0
COc1cccc(C(=O)N(Cc2ccc(N(C)C)cc2)C2CCS(=O)(=O)C2)c1 (stereo not given)	-5.7	-2.2	-11.4	2.61*	-0.7	-1.3
O=C(NCc1cccnc1)[C@@H]1CC=C[C@@H]2CCN(Cc3ccccc3)C(=O)[C@@H]21	/	/	/	0.0968	/	/
CN(C)c1ccc(/C=C2\SC(=S)N(Nc3ncc(C(F)(F)F)cc3Cl)C2=O)cc1	-75.0	138.0*[fluorescence artefact?]	-32.0	0.157	-4.3	0.8
COc1ccc(OC)c(-c2cc(C(=O)N3CCc4ccccc4C3)no2)c1	-1.8	6.4	-1.1	2.89*	-6.9	4.1
O=C1CC(=O)N(Cc2ccco2)C(=O)N1	/	/	/	-0.348	/	/
C(=N\N1CCN(C2c3ccccc3-c3ccccc32)CC1)/c1ccncc1	-6.8	-3.1	16.1	-0.161	5.4	0.7
COc1cccc(C(c2sc3nc(C)nn3c2O)N2CCN(c3ccccc3F)CC2)c1 (stereo not given)	/	/	/	2.71*	/	/
O=C1[C@H](CC[C@H](O)c2ccc(F)cc2)[C@@H](c2ccc(O)cc2)N1c1ccc(F)cc1	/	/	/	1.48	/	/
O=[N+]([O-])c1cccc(/C=C/c2nc(C=Nc3ccc4ccccc4c3)c(O)o2)c1	-16.8	48.5*	-7.6	/	3.7	-5.7
Cn1c(SCC(=O)Nc2ccc(NC(=O)c3cccs3)cc2)nnc1-c1ccncc1	-14.8	2.9	-3.5	-0.404	-13.7	9.8
COc1ccc(C(O)c2nc3ccccc3s2)cc1 (stereo not given)	-3.0	1.0	-0.1	-1.89*	0.9	-3.5
COc1ccc(Cl)cc1S(=O)(=O)Oc1ccc(NC(C)=O)cc1	-7.8	9.2	-3.9	-0.686	2.7	-2.3
CO/N=C/NC(=O)c1c(OC)ccnc1Oc1cccc(C(F)(F)F)c1	-4.2	9.3	-45.9	0.0392	5.0	-2.0
CCCCNC(=O)c1onc(CSc2ccccn2)c1C(=O)NCCCC	/	/	/	2.03	/	/
O=[N+]([O-])c1ccccc1N/N=C/c1c[nH]c2ccccc12	-10.6	3.1	-7.5	-1.13	16.1	-12.6
Cc1ccc(/C(C#N)=C\c2ccc(N3CCOCC3)o2)cc1	-15.5	95.6*[fluorescence artefact?]	-102.8	0.308	12.6	-10.4

Screening data deposited in PubChem BioAssay by several laboratories.
